Laboratory results published in ChEMBL document CHEMBL1152869, “An inhibitor of FtsZ with potent and selective anti-staphylococcal activity” (Science, 2008).
Converted amounts (≈) assume the structure as drawn. The source made the active and inactive calls. The rule behind the calls is not given here.

How the values were obtained:
Bacillus subtilis [1] = experiment: Antibacterial activity against Bacillus subtilis by broth microdilution method; format: functional
Staphylococcus aureus [2] = experiment: Antibacterial activity against Staphylococcus aureus by broth microdilution method; format: functional
Staphylococcus aureus [3] = experiment: Antibacterial activity against methicillin-resistant Staphylococcus aureus by broth microdilution method; format: functional
Staphylococcus aureus [4] = experiment: Antibacterial activity against multidrug-resistant Staphylococcus aureus by broth microdilution method; format: functional
[5] = system: Staphylococcus epidermidis; experiment: Antibacterial activity against Staphylococcus epidermidis by broth microdilution method; format: functional
[6] = system: Staphylococcus haemolyticus; experiment: Antibacterial activity against Staphylococcus haemolyticus by broth microdilution method; format: functional
Staphylococcus hominis = experiment: Antibacterial activity against Staphylococcus hominis by broth microdilution method; format: functional
[7] = system: Staphylococcus lugdunensis; experiment: Antibacterial activity against Staphylococcus lugdunensis by broth microdilution method; format: functional
[8] = system: Staphylococcus saprophyticus; experiment: Antibacterial activity against Staphylococcus saprophyticus by broth microdilution method; format: functional
Staphylococcus warneri = experiment: Antibacterial activity against Staphylococcus warneri by broth microdilution method; format: functional
Enterococcus faecalis = experiment: Antibacterial activity against Enterococcus faecalis by broth microdilution method; format: functional
Escherichia coli = experiment: Antibacterial activity against Escherichia coli by broth microdilution method; format: functional
Haemophilus influenzae = experiment: Antibacterial activity against Haemophilus influenzae by broth microdilution method; format: functional
Pseudomonas aeruginosa = experiment: Antibacterial activity against Pseudomonas aeruginosa by broth microdilution method; format: functional
Streptococcus pneumoniae = experiment: Antibacterial activity against Streptococcus pneumoniae by broth microdilution method; format: functional
Saccharomyces cerevisiae = experiment: Antifungal activity against Saccharomyces cerevisiae by broth microdilution method; format: functional
HepG2 = experiment: Cytotoxicity against human HepG2 cells; format: cell-based
Staphylococcus aureus [9] = experiment: Antibacterial activity against Staphylococcus aureus bearing FtsZ R191P mutant by broth microdilution method; format: functional
Staphylococcus aureus [10] = experiment: Antibacterial activity against Staphylococcus aureus bearing FtsZ G193D mutant by broth microdilution method; format: functional
Staphylococcus aureus [11] = experiment: Antibacterial activity against Staphylococcus aureus bearing FtsZ G196A mutant by broth microdilution method; format: functional
Staphylococcus aureus [12] = experiment: Antibacterial activity against Staphylococcus aureus bearing FtsZ V214F mutant by broth microdilution method; format: functional
Staphylococcus aureus [13] = experiment: Antibacterial activity against Staphylococcus aureus bearing FtsZ N263K mutant by broth microdilution method; format: functional
Staphylococcus aureus [14] = experiment: Antibacterial activity against Staphylococcus aureus bearing FtsZ G266S mutant by broth microdilution method; format: functional
Bacillus subtilis [15] = experiment: Antibacterial activity against Bacillus subtilis bearing FtsZ A47P mutant by broth microdilution method; format: functional
Bacillus subtilis [16] = experiment: Antibacterial activity against Bacillus subtilis bearing FtsZ G196A mutant by broth microdilution method; format: functional
Bacillus subtilis [17] = experiment: Antibacterial activity against Bacillus subtilis bearing FtsZ V307R mutant by broth microdilution method; format: functional
Bacillus subtilis [18] = experiment: Antibacterial activity against Bacillus subtilis bearing FtsZ V307H mutant by broth microdilution method; format: functional
Staphylococcus aureus [19] = experiment: Bactericidal activity against Staphylococcus aureus ATCC 29213 assessed as logarithmic reduction in viable cell numbers at >= MIC after 24 hrs; format: functional
Staphylococcus aureus [20] = experiment: Antibacterial activity against Staphylococcus aureus Smith ATCC 19636 in CD1 mouse septicemia model assessed as survival at 30 mg/kg, sc after 7 days relative to control; format: functional; conditions: 168 h, route subcutaneous
In short: (§1)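 At 1 h post-infection they received a single SC or IV dose of 3, 10 or 30 mg/kg. Controls were vehicle only and vancomycin 3 mg/kg by the same route. Mortality was recorded daily for 7 days, and ED50 was derived from dose-dependent survival.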

Staphylococcus aureus [21] = experiment: Antibacterial activity against Staphylococcus aureus Smith ATCC 19636 in CD1 mouse septicemia model assessed as survival at 30 mg/kg, iv after 7 days relative to control; format: functional; conditions: 168 h; in short: as §1
Staphylococcus aureus [22] = experiment: Antibacterial activity against Staphylococcus aureus Smith ATCC 19636 in sc dosed CD1 mouse septicemia model assessed as survival after 7 days; format: functional; in short: as §1
Staphylococcus aureus [23] = experiment: Antibacterial activity against Staphylococcus aureus Smith ATCC 19636 in iv dosed CD1 mouse septicemia model assessed as survival after 7 days; format: functional; in short: as §1
Staphylococcus aureus [24] = experiment: Antibacterial activity against Staphylococcus aureus Smith ATCC 19636 in ip dosed CD1 mouse septicemia model assessed as survival administered 1 hr postinfection measured after 7 days; format: functional
[25] = target: T1, Cell division protein FtsZ (Staphylococcus aureus) (UniProt P0A031); experiment: (§2) Inhibition of Staphylococcus aureus FtsZ GTPase activity
T1 sequence (whole entry): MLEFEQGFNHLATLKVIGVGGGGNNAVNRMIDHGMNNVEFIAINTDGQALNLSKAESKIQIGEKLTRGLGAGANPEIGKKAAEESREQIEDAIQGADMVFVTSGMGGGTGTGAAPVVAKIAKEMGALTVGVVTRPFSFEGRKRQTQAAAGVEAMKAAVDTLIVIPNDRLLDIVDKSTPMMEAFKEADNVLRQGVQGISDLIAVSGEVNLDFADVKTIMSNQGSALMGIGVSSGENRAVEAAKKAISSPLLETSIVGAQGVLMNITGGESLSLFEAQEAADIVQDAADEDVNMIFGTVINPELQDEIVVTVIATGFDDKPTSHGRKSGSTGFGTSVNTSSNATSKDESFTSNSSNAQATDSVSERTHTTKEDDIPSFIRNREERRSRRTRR
In short: (§3)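 S. aureus FtsZ cloned, overexpressed and purified; in vitro GTPase activity measured across a compound concentration series; IC50 derived from concentration-dependent inhibition.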

[26] = target: T2, Cell division protein FtsZ (Staphylococcus aureus, UniProt P0A031); experiment: as §2; in short: as §3
T2 sequence (P0A031 whole entry): T1 sequence (whole entry)

[27] = target: T3, Cell division protein FtsZ (Bacillus subtilis (strain 168)) (UniProt P17865); experiment: Inhibition of GFP-FtsZ localization in Bacillus subtilis 2020 assessed as protein mislocalization to assemble into cytokinetic ring at 8 ug/ml by florescence microscopy
T3 sequence (whole entry): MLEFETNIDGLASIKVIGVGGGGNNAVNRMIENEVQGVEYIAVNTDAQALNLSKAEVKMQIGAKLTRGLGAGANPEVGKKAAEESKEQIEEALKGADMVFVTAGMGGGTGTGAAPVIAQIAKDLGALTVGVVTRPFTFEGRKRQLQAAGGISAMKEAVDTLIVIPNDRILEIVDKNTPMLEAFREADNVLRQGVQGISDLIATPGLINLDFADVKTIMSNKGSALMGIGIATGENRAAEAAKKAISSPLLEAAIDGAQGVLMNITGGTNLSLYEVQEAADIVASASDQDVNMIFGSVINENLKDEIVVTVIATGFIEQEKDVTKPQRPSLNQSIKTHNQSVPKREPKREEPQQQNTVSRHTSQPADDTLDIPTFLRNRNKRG
In short: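 B. subtilis 2020 carrying gfp-ftsZ cultured with or without compound at 8 μg/ml; FtsZ localization visualized by fluorescence microscopy.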

Bacillus subtilis [28] = experiment: Inhibition of cell division in Bacillus subtilis 168 assessed as elongation of cells at 2 ug/ml by phase contrast microscopy; format: functional, organism-based; conditions: subsp. subtilis str. 168
In short: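 B. subtilis 168 cells grown with or without compound at 2 μg/ml; cell morphology examined by phase-contrast microscopy.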

Staphylococcus aureus [29] = experiment: Inhibition of cell division in Staphylococcus aureus ATCC 29213 assessed as enlargement of cells at 2 ug/ml by phase contrast microscopy; format: functional, organism-based
In short: (§4)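 S. aureus ATCC 29213 cells grown with or without compound at 2 μg/ml; cell morphology examined by phase-contrast microscopy.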

Staphylococcus aureus [30] = experiment: Inhibition of cell division in Staphylococcus aureus ATCC 29213 assessed as enlargement of cells at 2 ug/ml within 2 hrs by phase contrast microscopy; format: functional, organism-based; in short: as §4
Bos taurus [31] = organism: Bos taurus; experiment: Inhibition of bovine brain tubulin polymerization at 64 ug/ml
Bos taurus [32] = organism: Bos taurus; experiment: Enhancement of bovine brain tubulin polymerization at 64 ug/ml
Staphylococcus aureus [33] = experiment: Bactericidal activity against Staphylococcus aureus ATCC 29213 assessed as reduction in cell viability at 2 ug/ml within 24 hrs by serial dilution method
Bos taurus [34] = organism: Bos taurus; experiment: Enhancement of bovine brain tubulin polymerization at 25 uM
Bacillus subtilis [35] = experiment: Inhibition of cell division in Bacillus subtilis 168 at 50 uM by phase contrast microscopy; format: functional, organism-based; conditions: subsp. subtilis str. 168

Compound `NC(=O)c1c(F)ccc(OCc2nc3cc(Cl)cnc3s2)c1F` has an MIC (Bacillus subtilis [1]) of 0.5 µg/mL (≈ 1.41 µM), an MIC (Staphylococcus aureus [2]) of 1 µg/mL (≈ 2.81 µM) and an MIC (Staphylococcus aureus [3]) of 1 µg/mL (≈ 2.81 µM). The MIC (Staphylococcus aureus [4]) was 1 µg/mL (≈ 2.81 µM), the MIC [5] was 1 µg/mL (≈ 2.81 µM) and the MIC [6] was 0.5 µg/mL (≈ 1.41 µM). It also gave an MIC (Staphylococcus hominis) of 1 µg/mL (≈ 2.81 µM), an MIC [7] of 1 µg/mL (≈ 2.81 µM) and an MIC [8] of 1 µg/mL (≈ 2.81 µM). The MIC (Staphylococcus warneri) was 1 µg/mL (≈ 2.81 µM), the MIC (Enterococcus faecalis) was > 64 µg/mL and the MIC (Escherichia coli) was > 64 µg/mL. The MIC (Haemophilus influenzae) was > 64 µg/mL, the MIC (Pseudomonas aeruginosa) was > 64 µg/mL and the MIC (Streptococcus pneumoniae) was > 64 µg/mL. The MIC (Saccharomyces cerevisiae) was > 64 µg/mL, the IC50 (HepG2) was > 64 µg/mL and the MIC (Staphylococcus aureus [9]) was > 512 µg/mL. For the same compound, the MIC (Staphylococcus aureus [10]) was > 512 µg/mL, the MIC (Staphylococcus aureus [11]) was > 512 µg/mL and the MIC (Staphylococcus aureus [12]) was > 512 µg/mL. The MIC (Staphylococcus aureus [13]) was > 512 µg/mL, the MIC (Staphylococcus aureus [14]) was > 512 µg/mL and the MIC (Bacillus subtilis [15]) was 1 µg/mL (≈ 2.81 µM). For the same compound, the MIC (Bacillus subtilis [16]) was > 64 µg/mL, the MIC (Bacillus subtilis [17]) was 8 µg/mL (≈ 22.5 µM) and the MIC (Bacillus subtilis [18]) was 2 µg/mL (≈ 5.62 µM). For the same compound, the Activity (Staphylococcus aureus [19]) was >3, the survival at 30 mg/kg (Staphylococcus aureus [20]) was 100% and the survival at 30 mg/kg (Staphylococcus aureus [21]) was 100%. The Activity (Staphylococcus aureus [22]) was “Dose-dependent effect”, the ED50 (Staphylococcus aureus [22]; 168 h) was 7.3 mg/kg and the Activity (Staphylococcus aureus [23]) was “Dose-dependent effect”. The ED50 (Staphylococcus aureus [23]; 168 h) was 10.2 mg/kg, the ED50 (Staphylococcus aureus [24]) was 3.1 mg/kg and the Activity [25] was “Dose-dependent effect”. For the same compound, the IC50 [26] was 155 nM, the Activity [27] was “Active” and the Activity (Bacillus subtilis [28]) was “Active”. The Activity (Staphylococcus aureus [29]) was “Active”, the Activity (Staphylococcus aureus [30]) was “Active” and the Activity (Bos taurus [31]) was “inactive”. The Activity (Bos taurus [32]) was “inactive” and the Activity (Staphylococcus aureus [33]) was “Active”.

For `CC(=O)O[C@H]1C(=O)[C@@]2(C)[C@H]([C@H](OC(=O)c3ccccc3)[C@]3(O)C[C@H](OC(=O)[C@H](O)[C@@H](NC(=O)c4ccccc4)c4ccccc4)C(C)=C1C3(C)C)[C@]1(OC(C)=O)CO[C@@H]1C[C@@H]2O`, the Activity (Bos taurus [34]) was “Active” and the Activity (Bacillus subtilis [35]) was “inactive”.

In the case of `COc1cccc(C(N)=O)c1`, the MIC (Bacillus subtilis [1]) is reported as 2050 µg/mL (≈ 13500 µM), the MIC (Staphylococcus aureus [2]) is reported as 2050 µg/mL (≈ 13500 µM) and the MIC (Bacillus subtilis [15]) is reported as > 8190 µg/mL. The MIC (Bacillus subtilis [16]) was 1020 µg/mL (≈ 6770 µM), the MIC (Bacillus subtilis [17]) was > 8190 µg/mL and the MIC (Bacillus subtilis [18]) was 4100 µg/mL (≈ 27100 µM).
